Test results taken from ChEMBL document CHEMBL1250466, “CLEFMA-an anti-proliferative curcuminoid from structure-activity relationship studies on 3,5-bis(benzylidene)-4-piperidones” (Bioorg Med Chem, 2010).
Calls of active or inactive are those of the source. The calls are words filed in the database; no cut-off is given here.

What was measured:
[1] = Antiproliferative activity against human H441 cells assessed as decrease of hexosaminidase activity after 24 hrs; type: functional, cell-based; conditions: NCI-H441, 24 h
Procedure, shortened: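 H441 (NCI-H441) cells in McCoy's 5A with 5% heat-inactivated FBS, gentamicin 50 μg/ml, 37 °C, 5% CO2; 10×10^3 cells/well seeded, attached overnight. Compounds in DMSO (0.1% final) at 1, 10, 25, 100 μM for 24 h. Hexosaminidase substrate in citrate pH 5, 30 min 37 °C, stopped with glycine/EDTA pH 10.4, A405. Triplicate, repeated at least twice; IC50 from linear or exponential fit of concentration vs activity.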

[2] = system: NCI-H441; experiment: Induction of autophagy in human H441 cells assessed as double-membrane pre-autophagosomal structures containing cell organelles at 1 to 10 uM after 24 hrs by transmission electron microscopic analysis; type: functional, cell-based
Procedure, shortened: (§1)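 H441 cells exposed 24 h at 1 and 10 μM, then fixed 4 h at room temperature in 0.1 M cacodylate with 4% PFA and 2% glutaraldehyde. Post-fixed in 1% osmium tetroxide 1.5 h, dehydrated through a graded ethanol series, ultrasections stained with Sato's lead. Imaged by transmission electron microscopy at 2500×; untreated cells as controls.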

[3] = system: NCI-H441; experiment: Induction of autophagosome formation in human H441 cells at 10 uM after 24 using monodansylcadaverine staining by fluorescent microscopic analysis; type: functional, cell-based
Procedure, shortened: (§2)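 H441 cells labeled with the autophagic-vacuole marker monodansylcadaverine after treatment and examined by fluorescence microscopy; autophagy inhibition tested with 3-methyladenine.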

[4] = system: NCI-H441; experiment: Induction of autophagy in human H441 cells assessed as large single-walled autophagic vacuoles at 1 to 10 uM after 24 by transmission electron microscopic analysis; type: functional, cell-based; procedure, shortened: as §1
[5] = system: NCI-H441; experiment: Induction of autophagy in human H441 cells assessed as peri-nuclear accumulation of mitochondria at 1 to 10 uM after 24 by transmission electron microscopic analysis; type: functional; procedure, shortened: as §1
[6] = system: NCI-H441; experiment: Induction of autophagosome formation in human H441 cells at 10 uM after 24 using monodansylcadaverine staining by fluorescent microscopic analysis in presence of 3-methyladenine; type: functional, cell-based; procedure, shortened: as §2
[7] = system: NCI-H441; experiment: Induction of autophagy in human H441 cells assessed as chromatin condensation at 1 to 10 uM after 24 by transmission electron microscopic analysis; type: functional, cell-based; procedure, shortened: as §1
[8] = system: NCI-H441; experiment: Induction of autophagy in human H441 cells assessed as peri-nuclear accumulation of cell organelles at 1 to 10 uM after 24 by transmission electron microscopic analysis; type: functional, cell-based; procedure, shortened: as §1
[9] = system: NCI-H441; experiment: Induction of autophagy in human H441 cells assessed as blebbing of nuclear membrane at 1 to 10 uM after 24 by transmission electron microscopic analysis; type: functional, cell-based; procedure, shortened: as §1
[10] = system: MIA PaCa-2; experiment: Antiproliferative activity against human MIAPaCa2 cells assessed as decrease of hexosaminidase activity at 1 to 100 uM after 24 to 72 hrs; type: functional, cell-based
Procedure, shortened: (§3)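 Cells kept as for H441 but in RPMI 1640 with 5% heat-inactivated FBS and gentamicin 50 μg/ml; 10×10^3 cells/well seeded, attached overnight. Compounds in DMSO (0.1% final) at 1, 10, 25, 100 μM for 24, 48 and 72 h. Remaining cells read by hexosaminidase activity (substrate in citrate pH 5, 30 min 37 °C, glycine/EDTA pH 10.4 stop, A405) as percent of DMSO control; triplicate, repeated at least twice.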

[11] = system: NCI-H441; experiment: Induction of apoptosis in human H441 cells assessed as caspase 3/7 activation by immunoblotting; type: functional, cell-based
[12] = system: NCI-H441; experiment: Induction of apoptosis in human H441 cells assessed as caspase 3 activation by immunoblotting; type: functional, cell-based
[13] = system: PANC-1; experiment: Antiproliferative activity against human PANC1 cells assessed as decrease of hexosaminidase activity at 1 to 100 uM after 24 to 72 hrs; type: functional, cell-based; procedure, shortened: as §3
[14] = system: PC-3; experiment: Antiproliferative activity against human PC3 cells assessed as decrease of hexosaminidase activity at 1 to 100 uM after 24 to 72 hrs; type: functional, cell-based; procedure, shortened: as §3
[15] = system: NCI-H441; experiment: Induction of apoptosis in human H441 cells; type: functional, cell-based
[16] = system: NCI-H441; experiment: Induction of apoptosis in human H441 cells assessed as caspase cleavage by immunoblotting; type: functional, cell-based

Row | Compound | IC50 [1] [µM] | also measured
1 | CCCCCCCCCCCC/C=C/C(CC(=O)O)C(=O)N1C/C(=C\c2ccccc2F)C(=O)/C(=C/c2ccccc2F)C1 (configuration not stated) | 47 | –
2 | CCCCCCCCCCCCCCCC/C=C/C(CC(=O)O)C(=O)N1C/C(=C\c2ccccc2F)C(=O)/C(=C/c2ccccc2F)C1 (configuration not stated) | 84 | –
3 | Cc1ccc(S(=O)(=O)N2C/C(=C\c3ccccc3F)C(=O)/C(=C/c3ccccc3F)C2)cc1 | 50 | –
4 | O=C1/C(=C/c2ccccc2)CNC/C1=C\c1ccccc1 | 12 | –
5 | O=CN1C/C(=C\c2ccccc2F)C(=O)/C(=C/c2ccccc2F)C1 | 49 | –
6 | O=C1/C(=C/c2cccc(Cl)c2)CNC/C1=C\c1cccc(Cl)c1 | 50 | –
7 | O=C1/C(=C/c2ccccc2F)CNC/C1=C\c1ccccc1F | 44 | Activity [2]: Active; Activity [3]: Active; Activity [4]: Active; Activity [5]: Active; Activity [6]: inactive; Activity [7]: inactive; Activity [8]: Active; Activity [9]: Active
8 | O=C(O)/C=C\C(=O)N1C/C(=C\c2ccccc2Cl)C(=O)/C(=C/c2ccccc2Cl)C1 | 1 | Activity [10]: Active; Activity [11]: inactive; Activity [2]: Active; Activity [3]: Active; Activity [12]: inactive; Activity [4]: Active; Activity [13]: Active; Activity [14]: Active; Activity [5]: Active; Activity [6]: inactive; Activity [15]: inactive; Activity [16]: inactive; Activity [7]: inactive; Activity [8]: Active; Activity [9]: Active
9 | CC(=O)N1C/C(=C\c2ccccc2F)C(=O)/C(=C/c2ccccc2F)C1 | 54 | –
10 | O=C1/C(=C/c2ccccc2Cl)CNC/C1=C\c1ccccc1Cl | 5 | –
11 | CCCCCCCCCC/C=C/C(CC(=O)O)C(=O)N1C/C(=C\c2ccccc2F)C(=O)/C(=C/c2ccccc2F)C1 (configuration not stated) | 58 | –
12 | O=C(O)CCC(=O)N1C/C(=C\c2ccccc2F)C(=O)/C(=C/c2ccccc2F)C1 | 69 | –
13 | CN(C)c1ccc(/C=C2\CNC/C(=C\c3ccc(N(C)C)cc3)C2=O)cc1 | 101 | –
14 | O=C1/C(=C/c2ccccc2[N+](=O)[O-])CNC/C1=C\c1ccccc1[N+](=O)[O-] | 93 | –
15 | CCCCCCCCCCCCCCCCNC(=O)CCC(=O)N1C/C(=C\c2ccccc2F)C(=O)/C(=C/c2ccccc2F)C1 | 64 | –
16 | O=C1/C(=C/c2ccccc2F)CN(C(=O)C2CCCCC2C(=O)O)C/C1=C\c1ccccc1F (configuration not stated) | 55 | –
17 | O=C(O)/C=C/C(=O)N1C/C(=C\c2ccccc2F)C(=O)/C(=C/c2ccccc2F)C1 | 29 | –
18 | O=C1/C(=C/c2ccccc2Br)CNC/C1=C\c1ccccc1Br | 6 | –
19 | O=C(O)CCCC(=O)N1C/C(=C\c2ccccc2F)C(=O)/C(=C/c2ccccc2F)C1 | 60 | –
20 | O=C1/C(=C/c2ccccc2F)CN(C(=O)c2ccccc2C(=O)O)C/C1=C\c1ccccc1F | 56 | –
21 | O=C1/C(=C/c2ccc(F)cc2)CNC/C1=C\c1ccc(F)cc1 | 45.7 | –
22 | O=C1/C(=C/c2ccc(Cl)cc2)CNC/C1=C\c1ccc(Cl)cc1 | 87 | –
23 | O=C(CN1C/C(=C\c2ccccc2F)C(=O)/C(=C/c2ccccc2F)C1)NCc1ccc(F)cc1 | 46 | –
24 | O=C(CCC(=O)N1C/C(=C\c2ccccc2F)C(=O)/C(=C/c2ccccc2F)C1)N[C@@H]1[C@@H](O)[C@H](O)[C@@H](CO)O[C@H]1O | 79 | –
